Source: PubChem (Broad Institute)
Rows were chosen to be rich in hits. Some 3.1% of all compounds tested hit in one or more screens of this group.
PAX8 inh HTS: PAX8 transcriptional activity inhibition; 360,000 tested, 1.2% active; inhibition, % at 12.6 µM; RMG-I TPO-luciferase reporter, SteadyGlo, 24 h;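 active = mean replicate inhibition at least 60% with every replicate also reaching 60%; inconclusive = only one of the two criteria is met; inactive = mean below 60% and not all replicates reaching 60%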;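 note: luciferase light reporting Pax8 driven TPO promoter activity; plate controls were median of neutral control wells for no effect and mitoxantrone controls for full effect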
PGC1a acetyl inh: PGC1a acetylation modulation, inhibitor mode. U2OS PGC1a acetylation, AlphaScreen anti-acetyl-lysine; with virally co-expressed GCN5 acetyltransferase. inhibition, % at 15.6 µM. 350,000 tested, 0.17% active;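 active = every replicate shows inhibition of at least 40%; inconclusive = mean inhibition at least 40% but some replicate below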;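 note: 0% = neutral control wells and 100% = positive control wells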
EWS-Fli inh: blocks EWS/Fli oncoprotein-driven transcription; A673 NR0B1-luciferase reporter, viability-normalised; inhibition, % at 12.6 µM; 350,000 tested, 0.67% active;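 active = mean inhibition of at least 50% after viability correction, with every replicate also passing that limit; inconclusive = mean reaches 50% but only one of two replicates passes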;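 note: firefly luciferase signal divided by Alamar Blue viability fluorescence both relative to DMSO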
Env fusion inh: blocks HIV Env-driven cell-cell fusion; HeLa-JRFL Env/CEM21 cell fusion, luciferase; inhibition, % at 12.3 µM; 360,000 tested, 1.1% active; AID 651610;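 active = mean replicate inhibition score of at least 50 and every replicate individually at or above 50; inconclusive = only one of the two criteria met; inactive = mean below 50 and not all replicates reaching 50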;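 note: 0% = plate neutral controls and 100% = maraviroc near 300 nM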
FN deposition inh: fibronectin deposition inhibition; AH1F fibroblasts, Alexa488-fibronectin deposition fluorescence, overnight; inhibition, % at 12.6 µM; 350,000 tested, 0.086% active; AID 743247;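 active = mean inhibition across replicates of 30% or more, regardless of how many single replicates reach that level; inconclusive = mean under 30% yet at least half of replicates reach 30%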;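 note: positive control wells lacked labelled fibronectin entirely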
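Test system: AH1F fibroblast monolayer depositing Alexa488-labelled fibronectin into matrix. Input: 10000 cells per well. Technique: fluorescence, ex 485 nm, em 525 nm. Buffer or medium: DMEM plus 2% serum, read in PBS. Timing: 1 h cell adhesion before compound, then overnight fibronectin incubation. Compound: single dose, pinned. Read-out basis: inhibition from reduced deposited-fibronectin fluorescence.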
FGF22 binding: binders of recombinant human FGF22 by thermal shift; Q9HCT0; SYPRO orange fluorescence; percent of sucrose octasulfate shift, DMSO zero; activity (Tm shift, normalised), % at 9.99 µM; 340,000 tested, 1.5% active; AID 651658;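 active = mean Tm shift, scaled 0 neutral to 100 positive control, at about 1.3% or above, every replicate too, limit read from the data; inconclusive = no clear call, values can overlap the other calls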
Target sequence (Q9HCT0 whole entry, looked up): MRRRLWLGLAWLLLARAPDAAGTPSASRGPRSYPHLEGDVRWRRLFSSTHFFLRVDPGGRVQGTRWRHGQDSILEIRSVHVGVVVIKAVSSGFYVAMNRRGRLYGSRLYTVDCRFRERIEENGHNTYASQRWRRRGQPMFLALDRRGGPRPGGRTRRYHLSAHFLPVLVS
An asterisk follows results filed as active; ? = inconclusive; nt = no result given; [ ] = remark or other dose.

SMILES	PAX8 inh HTS	PGC1a acetyl inh	EWS-Fli inh	Env fusion inh	FN deposition inh	FGF22 binding
C[N+](C)(CCOc1ccccc1)Cc1ccccc1	21	-14	2	-121	-5	0
CC(O)CNc1nc2sc3c(c2c(=O)n1CCc1ccccc1)CCCCC3 (stereo unspecified)	-19	nt	-23	37	5	44*
Clc1ccc(-c2nc3c4ccccc4ccn3c2Cc2ccsc2)cc1	16	nt	-3	65*	-3	0
Cc1ccc(S(=O)(=O)Nc2ccc3c(c2)C(=O)N([C@H](C)CO)C[C@@H](C)[C@H](CN(C)C(=O)C2CCCCC2)OCCCC[C@H](C)O3)cc1	75*	1	13	15[16.7 µM]	4	nt
CCOc1cnn(-c2cc(Oc3ccc(C)cc3)ncn2)c(=O)c1Cl	nt	4	nt	nt	nt	nt
CC(C)NC(=O)NCC[C@H]1CC[C@H](NC(=O)Nc2ccccc2)[C@@H](CO)O1	12	1	-2	43[16.7 µM]	1	0
C[C@H]1CN([C@@H](C)CO)C(=O)c2cc(C3=CCCCC3)cnc2O[C@H]1CN(C)C(=O)C1CCOCC1	11	2	-1	-3[16.7 µM]	0	0
COc1ccccc1-c1ccc2c(c1)[C@H]1[C@H](CCN1S(=O)(=O)c1cccc(C)c1)[C@@H](CO)N2	23	-29	8	nt	-25	1
CCOc1ccc(N(C)S(=O)(=O)c2ccc(-c3ccc(=O)[nH]n3)s2)cc1	10	nt	nt	6	-5	0
Cc1ccnc(NC(c2ccccc2)c2ccc3cccnc3c2O)c1 (stereo unspecified)	51	6	22	-19	18	-1
O=C(NNC(=O)c1ccc(F)cc1F)c1ccc2c(c1)OCO2	-69	nt	-27	-17	-10	44*
COc1ccc(NC(=O)/C(Cl)=C(/Cl)S(=O)Cc2ccccc2)cn1 (stereo unspecified)	nt	71*	nt	nt	nt	nt
Cc1cccc(NC(=O)COc2ccc(/C=C\c3[nH]c(=O)[nH]c(=O)c3[N+](=O)[O-])cc2)c1	6	3	-8	10	-4	44*
COCC(=O)N1CC[C@@H]2[C@H]1c1cc(-c3cccc(OC)c3)ccc1N(C)[C@@H]2CO	28	8	-10	nt	-3	0
C[C@@H]1CCCCO[C@H](CN(C)C(=O)Nc2ccc(C(F)(F)F)cc2)[C@H](C)CN([C@@H](C)CO)C(=O)c2cc(NC(=O)c3ccccc3)ccc2O1	16	nt	-6	73*[16.7 µM]	nt	0
C[C@@H]1CCCCO[C@@H](CN(C)C(=O)NC2CCCCC2)[C@H](C)CN([C@@H](C)CO)C(=O)c2cc(NC(=O)Nc3ccc4c(c3)OCO4)ccc2O1	28	13	12	18[16.7 µM]	-1	0
N#Cc1nc(-c2ccccc2)oc1NCCCn1ccnc1	-18	8	-12	-23	-5	43*
O=C(OCCN1C(=O)c2ccccc2C1=O)c1cc(S(=O)(=O)N2CCOCC2)ccc1F	-12	2	nt	5	0	nt
Cc1noc(C)c1S(=O)(=O)Nc1cccc2c1O[C@@H](CN(C)Cc1ccc(C(F)(F)F)cc1)[C@@H](C)CN([C@H](C)CO)C2=O	-16	-5	-6	17[16.7 µM]	2	0
CCOc1ccc(N2C(=O)CC(Cc3ccc(Br)cc3)C2=O)cc1 (stereo unspecified)	6	71*	9	9	6	0
C/C(=N\OCC(=O)NCC(F)(F)F)c1cc2ccccc2o1	84*	nt	-71	nt	0	0
CCc1nnc(N/N=C/c2c(Cl)cccc2Cl)n1N	nt	64*	nt	-59	-6	nt
O=C(Nc1ccccc1N1CCN(C(=O)c2ccccc2)CC1)c1ccc(Br)o1	26	1	nt	69*	nt	0
C=CCOc1cccc(CNCCCN2CCOCC2)c1	5	8	-5	-1	4	44*
Fc1ccc(Nc2nc3ccccc3s2)cc1	-169	-8	-98	-48	3	42
SMILES	PAX8 inh HTS	PGC1a acetyl inh	EWS-Fli inh	Env fusion inh	FN deposition inh	FGF22 binding
CCS(=O)(=O)Nc1ccc2c(c1)C(=O)N(C)[C@@H]1CC[C@@H](CC(=O)NCCOC)O[C@H]1CO2	1	nt	-2	5[16.7 µM]	3	0
CC12CCC(=O)N1C(C(=O)Nc1nc3ccc(S(C)(=O)=O)cc3s1)CS2 (stereo unspecified)	2	nt	nt	55*	nt	0
O=C(NCc1ccccc1)[C@H]1[C@H](CO)[C@H]2Cn3c(cccc3=O)[C@@H]1N2C(=O)CC1CC1	-14	8	-2	nt	nt	0
C[C@H](CO)N1C[C@H](C)[C@H](CN(C)S(=O)(=O)c2cccs2)Oc2c(NC(=O)Nc3ccc(F)cc3)cccc2C1=O	68*	5	-15	-15[16.7 µM]	9	0
O=C(C[C@@H]1C[C@H]2c3cc(NC(=O)C4CCC4)ccc3O[C@H]2[C@@H](CO)O1)NCc1ccc(Cl)cc1	-3	0	0	32[16.7 µM]	nt	0
O=C(CCl)Nc1ccc(-c2ccccc2)cc1	46	-21	64*	-5	14	0
O=C(C[C@H]1CC[C@H]2[C@@H](COC[C@@H](O)CN2Cc2ccc(F)cc2)O1)NCCc1ccccc1	19	0	-12	nt	6	0
C[C@@H]1CN([C@H](C)CO)C(=O)c2cc(NC(=O)Nc3ccccc3)ccc2O[C@H]1CN(C)S(=O)(=O)c1ccccc1	32	5	-1	22[16.7 µM]	nt	0
O=C(/C=C\Nc1ccc2c(c1)OCO2)c1ccc(Cl)s1	-133	4	25	-208	-6	43*
Cn1c(-c2ccccc2)cc2onc(-c3ccccc3)c2c1=O	14	13	81*	-75	-12	0
CN(C)C(/C=C/Nc1ccc(O)cc1)=C(C#N)C#N	8	6	-3	21	1	44*
COc1ccccc1S(=O)(=O)N[C@H]1CC[C@@H](CC(=O)N2CCN(C)CC2)O[C@H]1CO	11	1	4	57*[16.7 µM]	7	0
